Values after ≈ are worked out from the molar mass of the structure shown. Active and inactive are the calls of the source. The rule behind the calls is not given here.

Holding throughout (format): functional
For experiment [1], the system named is Klebsiella pneumoniae. Kind of experiment: microbe, parasite or virus in culture. Particulars: ATCC 11298, 24 h, read-out: IZ.
Experiment [2] is described as follows: Antioxidant activity assessed as ABTS radical scavenging activity. An outline of the steps:
(§1)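 Test samples at 50, 100, 200 and 400 ug/ml were each mixed with 1 ml of freshly prepared ABTS radical cation solution, adjusted to absorbance 0.7–0.9 at 734 nm. Mixtures reacted 2 h in the dark, then absorbance was read at 734 nm against a blank. Scavenging % was taken as the absorbance decrease relative to ABTS solution without test sample.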

Experiment [3] deals with Staphylococcus aureus. Nature of the experiment: microbe, parasite or virus in culture. To be noted: ATCC 9144, 24 h.
Experiment [4] deals with Staphylococcus aureus. Kind of experiment: microbe, parasite or virus in culture. Particulars: ATCC 9144, 24 h, read-out: IZ.
Experiment [5] concerns Bacillus cereus. Nature of the experiment: microbe, parasite or virus in culture. To be noted: ATCC 11778, 24 h.
The nature of experiment [6]: Antioxidant activity assessed as ABTS radical scavenging activity at 100 ug/ml. An outline of the steps: as §1
A further experiment concerns MCF7. Nature of the experiment: Cytotoxicity against human MCF7 cells after 24 hrs by MTT assay. Particulars: MCF7, 24 h. In a few lines: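 Exponentially growing cells plated at 10⁴ cells/well and allowed to attach, then exposed to test compounds or doxorubicin (dissolved in 0.1% DMSO, diluted in medium; range 1–100) for 24 h; controls received medium with 0.1% DMSO. MTT (1 mg/ml) added for 4 h at 37 °C, formazan dissolved in DMSO, absorbance read at 540 nm; % cytotoxicity calculated from blank-corrected absorbances versus control.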
(In general: Tetrazolium assays rely on reduction of a dye to a coloured formazan, in cell work by metabolically active cells.)

Experiment [7] is described as follows: Antioxidant activity assessed as ABTS radical scavenging activity at 50 ug/ml. In a few lines: as §1
Experiment [8] in a line: Antioxidant activity assessed as ABTS radical scavenging activity at 400 ug/ml. An outline of the steps: as §1
The subject of experiment [9] is Escherichia coli. Nature of the experiment: microbe, parasite or virus in culture. To be noted: ATCC 25922, 24 h, read-out: IZ.
The test system of experiment [10] is Escherichia coli. Kind of experiment: microbe, parasite or virus in culture. Particulars: ATCC 25922, 24 h.
Experiment [11] has as its system Radical scavenging activity. Nature of the experiment: Antioxidant activity assessed as DPPH radical scavenging activity at 400 ug/ml. An outline of the steps: (§2)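 Each test sample was mixed with 1 ml DPPH in methanol, incubated at 37 °C for 30 min, and read spectrophotometrically at 517 nm with a blank reading. Scavenging % was expressed as the absorbance decrease at 517 nm relative to DPPH solution without test sample.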
For orientation: DPPH is a stable violet radical that fades when it is reduced.

The test system of experiment [12] is Klebsiella pneumoniae. Nature of the experiment: microbe, parasite or virus in culture. Particulars: ATCC 11298, 24 h.
The nature of experiment [13]: Antioxidant activity assessed as ABTS radical scavenging activity at 200 ug/ml. In a few lines:
as §1

The test system of experiment [14] is Radical scavenging activity. Kind of experiment: Antioxidant activity assessed as DPPH radical scavenging activity at 50 ug/ml. An outline of the steps: as §2
In experiment [15] the test system is Radical scavenging activity. Nature of the experiment: Antioxidant activity assessed as DPPH radical scavenging activity. In a few lines: as §2
The test system of experiment [16] is Radical scavenging activity. Nature of the experiment: Antioxidant activity assessed as DPPH radical scavenging activity at 200 ug/ml. In a few lines:
as §2

The test system of experiment [17] is Radical scavenging activity. Nature of the experiment: Antioxidant activity assessed as DPPH radical scavenging activity at 100 ug/ml. An outline of the steps: as §2
The test system of experiment [18] is Bacillus cereus. Nature of the experiment: Antimicrobial activity against Bacillus cereus ATCC 11778 at 100 ug/ml after 24 hrs by paper disk diffusion method. Particulars: ATCC 11778, 24 h, read-out: IZ.

In the case of `N#CC1=C(N)OC(c2c[nH]c3ccccc23)=C(C#N)C1c1ccc(F)cc1` (stereo unspecified), the zone of inhibition at 100 µg/mL was found to be 17 mm with Klebsiella pneumoniae [1], 21 mm in the experiment on Staphylococcus aureus [4], 18 mm with Escherichia coli [9] and 16 mm in the experiment with Bacillus cereus [18]. Further, the IC50 amounted to 960 µg/mL (≈ 2690 µM) in [2] and 901.11 µg/mL (≈ 2530 µM) in experiment [15]. In addition, the MIC in the experiment on Staphylococcus aureus [3] was determined as 16.8 µg/mL (≈ 47.1 µM); against Bacillus cereus [5], 20.3 µg/mL (≈ 57 µM); with Escherichia coli [10], 26.2 µg/mL (≈ 73.5 µM); in the experiment with Klebsiella pneumoniae [12], 20.1 µg/mL (≈ 56.4 µM). The Activity in [6] (at 100 µg/mL) stood at 16.2%; in experiment [7] (at 50 µg/mL), 8.4%; in experiment [8] (at 400 µg/mL) it was 26.7%; in experiment [11] (at 400 µg/mL), 36.5%; in experiment [13] (at 200 µg/mL), 22.4%; in [14] (at 50 µg/mL) it was 26.9%. In addition, the Activity in [16] (at 200 µg/mL) was 31.4%; in experiment [17] (at 100 µg/mL), 28.9%. For the same compound, growth in the experiment with MCF7 was halved (GI50) at 28 µM. In the experiment with MCF7, the LC50 (concentration killing 50% of cells) was more than 100 µM. The compound also gave a TGI in the experiment on MCF7 of 52.4 µM.

For the compound `N#CC1=C(N)OC(c2c[nH]c3ccccc23)=C(C#N)C1c1ccc(Br)cc1` (stereo unspecified), the zone of inhibition at 100 µg/mL in the experiment with Klebsiella pneumoniae [1] is 16 mm; with Staphylococcus aureus [4] it was 20 mm; with Escherichia coli [9], 15 mm; in the experiment on Bacillus cereus [18], 14 mm. Moreover, the IC50 stood at 947.09 µg/mL (≈ 2270 µM) in [2] and 117.8 µg/mL (≈ 282 µM) in experiment [15]. The MIC with Staphylococcus aureus [3] was found to be 21.3 µg/mL (≈ 51 µM); against Bacillus cereus [5] it was 28 µg/mL (≈ 67.1 µM); against Escherichia coli [10], 25.4 µg/mL (≈ 60.9 µM); against Klebsiella pneumoniae [12], 26.3 µg/mL (≈ 63 µM). Also, the Activity in experiment [6] (at 100 µg/mL) was 14.6%; in experiment [7] (at 50 µg/mL), 14.2%; in experiment [8] (at 400 µg/mL), 22.7%; in experiment [11] (at 400 µg/mL) it was 57.8%; in experiment [13] (at 200 µg/mL) it was 10.6%; in [14] (at 50 µg/mL) it was 46.7%. The Activity turned out to be 54.3% in experiment [16] (at 200 µg/mL) and 49.7% in experiment [17] (at 100 µg/mL). In the experiment on MCF7, this compound gave a GI50 of 21.8 µM. The LC50 (concentration killing 50% of cells) in the experiment on MCF7 was more than 100 µM. In the experiment on MCF7, this compound yielded a TGI of 48.1 µM.

Turning to `N#CC1=C(N)OC(c2c[nH]c3ccccc23)=C(C#N)C1c1ccccc1F` (stereo unspecified), the zone of inhibition at 100 µg/mL in the experiment on Klebsiella pneumoniae [1] was 15 mm; in the experiment on Staphylococcus aureus [4], 19 mm; with Escherichia coli [9] it was 15 mm; with Bacillus cereus [18], 14 mm. Besides, the result in experiment [2], in experiment [6], in experiment [7], in experiment [8], in experiment [11] and in experiment [13] was inactive. Moreover, the outcome in [14], in experiment [15], in experiment [16] and in [17] was inactive. For the same compound, the MIC amounted to 23.4 µg/mL (≈ 65.7 µM) in the experiment with Staphylococcus aureus [3], 22.6 µg/mL (≈ 63.4 µM) in the experiment with Bacillus cereus [5], 27.4 µg/mL (≈ 76.9 µM) in the experiment on Escherichia coli [10] and 30.2 µg/mL (≈ 84.7 µM) against Klebsiella pneumoniae [12]. For the same compound, in the experiment on MCF7, the GI50 was 22.8 µM. The LC50 (concentration killing 50% of cells) with MCF7 was more than 100 µM. Further, the TGI in the experiment with MCF7 was found to be 48.2 µM.

As for `N#CC1=C(N)OC(c2c[nH]c3ccccc23)=C(C#N)C1c1ccc(Cl)cc1` (stereo unspecified), the zone of inhibition at 100 µg/mL with Klebsiella pneumoniae [1] is 18 mm; in the experiment on Staphylococcus aureus [4], 23 mm; in the experiment with Escherichia coli [9], 19 mm; with Bacillus cereus [18], 18 mm. Also, the result in experiment [2], in experiment [6], in [7], in experiment [8], in experiment [11] and in [13] was inactive. Further, the result in experiment [14], in experiment [15], in experiment [16] and in [17] was inactive. The MIC is 13.4 µg/mL (≈ 35.9 µM) against Staphylococcus aureus [3], 19 µg/mL (≈ 51 µM) against Bacillus cereus [5], 21.5 µg/mL (≈ 57.7 µM) with Escherichia coli [10] and 17.5 µg/mL (≈ 46.9 µM) against Klebsiella pneumoniae [12].

In general, IC50 refers to the concentration needed to halve the response being measured. The term GI50 denotes the concentration at which growth is held to half of that of the control. Low readings indicate greater sensitivity of the cells, high ones lower sensitivity of the cells. A word on the TGI: it is the concentration at which net growth stops.

(Values after ChEMBL document CHEMBL1221298, “InCl3 mediated one-pot multicomponent synthesis, anti-microbial, antioxidant and anticancer evaluation of 3-pyranyl indole derivatives” (Bioorg Med Chem Lett, 2010).)
